ChEMBL document CHEMBL3045304, “Sesquiterpene lactones with potential use as natural herbicide models. 2. guaianolides” (2000)
Active and inactive are the calls of the source.

Experiments:
Allium cepa [1] = assay: Inhibition of germination of Allium cepa cv. Valenciana (onion) at 0.1 mM or 1 mM after 5 days relative to untreated control; type: functional
Triticum aestivum [2] = assay: Inhibition of root length of Triticum aestivum cv. Cortex (wheat) at 0.1 mM or 1 mM after 5 days relative to untreated control; type: functional
Summary of the method: (§1)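 Wheat: 10 seeds per dish on filter paper with 5 mL test solution, 5 days in the dark at 25 °C, 10 replicates per concentration. Stock test solutions were 10^-3 or 10^-4 M in 10 mM MES, with lower levels made by dilution, all at pH 6.0. Parallel controls were run. Output is % difference from control.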

Triticum aestivum [3] = assay: Inhibition of hypocotyl length of Triticum aestivum cv. Cortex (wheat) at 0.1 mM or 1 mM after 5 days relative to untreated control; type: functional; summary of the method: as §1
Triticum aestivum [4] = assay: Inhibition of germination of Triticum aestivum cv. Cortex (wheat) at 0.1 mM or 1 mM after 5 days relative to untreated control; type: functional; summary of the method: as §1
Solanum lycopersicum [5] = assay: Inhibition of hypocotyl length of Solanum lycopersicum cv. Tres Cantos (tomato) at 0.1 mM or 1 mM after 5 days relative to untreated control; type: functional
Summary of the method: (§2)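 Lettuce and tomato seeds, 25 per dish on filter paper, received 5 mL test solution. Incubation was 5 days in the dark at 25 °C, with four replicates per concentration. Solutions were made at 10^-3 or 10^-4 M in 10 mM MES, diluted serially, and adjusted to pH 6.0. Parallel controls were run. Results are % difference from control.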

Solanum lycopersicum [6] = assay: Inhibition of root length of Solanum lycopersicum cv. Tres Cantos (tomato) at 0.1 mM or 1 mM after 5 days relative to untreated control; type: functional; summary of the method: as §2
Allium cepa [7] = assay: Inhibition of root length of Allium cepa cv. Valenciana (onion) at 0.1 mM or 1 mM after 5 days relative to untreated control; type: functional
Allium cepa [8] = assay: Inhibition of hypocotyl length of Allium cepa cv. Valenciana (onion) at 0.1 mM or 1 mM after 5 days relative to untreated control; type: functional
Allium cepa [9] = assay: Stimulation of hypocotyl length of Allium cepa cv. Valenciana (onion) at 0.1 mM or 1 mM after 5 days relative to untreated control; type: functional
Allium cepa [10] = assay: Stimulation of root length of Allium cepa cv. Valenciana (onion) at 0.1 mM or 1 mM after 5 days relative to untreated control; type: functional
Triticum aestivum [11] = assay: Stimulation of hypocotyl length of Triticum aestivum cv. Cortex (wheat) at 0.1 mM or 1 mM after 5 days relative to untreated control; type: functional; summary of the method: as §1
Allium cepa [12] = assay: Stimulation of germination of Allium cepa cv. Valenciana (onion) at 0.1 mM or 1 mM after 5 days relative to untreated control; type: functional
Triticum aestivum [13] = assay: Stimulation of root length of Triticum aestivum cv. Cortex (wheat) at 0.1 mM or 1 mM after 5 days relative to untreated control; type: functional; summary of the method: as §1
Solanum lycopersicum [14] = assay: Inhibition of germination of Solanum lycopersicum cv. Tres Cantos (tomato) at 0.1 mM or 1 mM after 5 days relative to untreated control; type: functional; summary of the method: as §2
Lepidium sativum [15] = assay: Inhibition of germination of Lepidium sativum at 0.1 mM or 1 mM after 5 days relative to untreated control; type: functional
Lactuca sativa [16] = assay: Inhibition of hypocotyl length of Lactuca sativa cv. Roman (lettuce) at 0.1 mM or 1 mM after 5 days relative to untreated control; type: functional; summary of the method: as §2
Lactuca sativa [17] = assay: Inhibition of root length of Lactuca sativa cv. Roman (lettuce) at 0.1 mM or 1 mM after 5 days relative to untreated control; type: functional; summary of the method: as §2
Lactuca sativa [18] = assay: Inhibition of germination of Lactuca sativa cv. Roman (lettuce) at 0.1 mM or 1 mM after 5 days relative to untreated control; type: functional; summary of the method: as §2
Triticum aestivum [19] = assay: Stimulation of germination of Triticum aestivum cv. Cortex (wheat) at 0.1 mM or 1 mM after 5 days relative to untreated control; type: functional; summary of the method: as §1
Solanum lycopersicum [20] = assay: Stimulation of hypocotyl length of Solanum lycopersicum cv. Tres Cantos (tomato) at 0.1 mM or 1 mM after 5 days relative to untreated control; type: functional; summary of the method: as §2
Solanum lycopersicum [21] = assay: Stimulation of root length of Solanum lycopersicum cv. Tres Cantos (tomato) at 0.1 mM or 1 mM after 5 days relative to untreated control; type: functional; summary of the method: as §2
Solanum lycopersicum [22] = assay: Stimulation of germination of Solanum lycopersicum cv. Tres Cantos (tomato) at 0.1 mM or 1 mM after 5 days relative to untreated control; type: functional; summary of the method: as §2
Lepidium sativum [23] = assay: Stimulation of hypocotyl length of Lepidium sativum at 0.1 mM or 1 mM after 5 days relative to untreated control; type: functional
Lepidium sativum [24] = assay: Stimulation of root length of Lepidium sativum at 0.1 mM or 1 mM after 5 days relative to untreated control; type: functional
Lactuca sativa [25] = assay: Stimulation of root length of Lactuca sativa cv. Roman (lettuce) at 0.1 mM or 1 mM after 5 days relative to untreated control; type: functional; summary of the method: as §2
Lactuca sativa [26] = assay: Stimulation of hypocotyl length of Lactuca sativa cv. Roman (lettuce) at 0.1 mM or 1 mM after 5 days relative to untreated control; type: functional; summary of the method: as §2
Lactuca sativa [27] = assay: Stimulation of germination of Lactuca sativa cv. Roman (lettuce) at 0.1 mM or 1 mM after 5 days relative to untreated control; type: functional; summary of the method: as §2
Lepidium sativum [28] = assay: Inhibition of root length of Lepidium sativum at 0.1 mM or 1 mM after 4 days relative to untreated control
Lepidium sativum [29] = assay: Inhibition of germination of Lepidium sativum at 0.1 mM or 1 mM after 4 days relative to untreated control; set-up: scale not given: the % may be the effect or the level left
Lepidium sativum [30] = assay: Inhibition of hypocotyl length of Lepidium sativum at 0.1 mM or 1 mM after 4 days relative to untreated control
Allium cepa [31] = assay: Stimulation of root length of Allium cepa cv. Valenciana (onion) at 0.1 mM or 1 mM after 7 days relative to untreated control
Allium cepa [32] = assay: Stimulation of germination of Allium cepa cv. Valenciana (onion) at 0.1 mM or 1 mM after 7 days relative to untreated control
Allium cepa [33] = assay: Inhibition of hypocotyl length of Allium cepa cv. Valenciana (onion) at 0.1 mM or 1 mM after 7 days relative to untreated control
Allium cepa [34] = assay: Stimulation of hypocotyl length of Allium cepa cv. Valenciana (onion) at 0.1 mM or 1 mM after 7 days relative to untreated control
Lepidium sativum [35] = assay: Inhibition of germination of Lepidium sativum at 0.1 mM or 1 mM after 4 days relative to untreated control

C=C1C(=O)C[C@H]2C(=C)CC[C@H]3C(=C)C(=O)O[C@@H]3[C@@H]12 [DEHYDROZALUZANIN C]
>40%: inhibition (INH) (Allium cepa [1]) | inhibition (INH) (Triticum aestivum [2]) | inhibition (INH) (Triticum aestivum [3]) | inhibition (INH) (Triticum aestivum [4]) | inhibition (INH) (Solanum lycopersicum [5]) | inhibition (INH) (Solanum lycopersicum [6]) | inhibition (INH) (Allium cepa [7]) | inhibition (INH) (Allium cepa [8]) | Activity (Allium cepa [9]) | Activity (Allium cepa [10]) | Activity (Triticum aestivum [11]) | Activity (Allium cepa [12]) | Activity (Triticum aestivum [13]) | inhibition (INH) (Solanum lycopersicum [14]) | inhibition (INH) (Lepidium sativum [15]) | inhibition (INH) (Lactuca sativa [16]) | inhibition (INH) (Lactuca sativa [17]) | inhibition (INH) (Lactuca sativa [18]) | Activity (Triticum aestivum [19]) | Activity (Solanum lycopersicum [20]) | Activity (Solanum lycopersicum [21]) | Activity (Solanum lycopersicum [22]) | Activity (Lepidium sativum [23]) | Activity (Lepidium sativum [24]) | Activity (Lactuca sativa [25]) | Activity (Lactuca sativa [26]) | Activity (Lactuca sativa [27]) | inhibition (INH) (Lepidium sativum [28]) | Activity (Lepidium sativum [29]) | inhibition (INH) (Lepidium sativum [30])

C=C1[C@@H]2[C@H]3OC(=O)C(=C)[C@@H]3CCC(=C)[C@@H]2C[C@@H]1O [ZALUZANIN C]
20%: inhibition (INH) (Triticum aestivum [2]) | inhibition (INH) (Triticum aestivum [3]) | Activity (Triticum aestivum [11]) | Activity (Triticum aestivum [13]) | inhibition (INH) (Lactuca sativa [16]) | inhibition (INH) (Lactuca sativa [17]) | Activity (Lactuca sativa [25]) | Activity (Lactuca sativa [26])
<20%: inhibition (INH) (Triticum aestivum [4]) | inhibition (INH) (Solanum lycopersicum [6]) | inhibition (INH) (Lepidium sativum [15]) | Activity (Triticum aestivum [19]) | Activity (Solanum lycopersicum [21]) | Activity (Lepidium sativum [24]) | inhibition (INH) (Lepidium sativum [28]) | Activity (Lepidium sativum [29])
inactive: inhibition (Allium cepa [1]) | inhibition (Solanum lycopersicum [5]) | inhibition (Allium cepa [7]) | inhibition (Solanum lycopersicum [14]) | inhibition (Lactuca sativa [18]) | Activity (Solanum lycopersicum [20]) | Activity (Solanum lycopersicum [22]) | Activity (Lepidium sativum [23]) | Activity (Lactuca sativa [27]) | inhibition (Lepidium sativum [30]) | Activity (Allium cepa [31]) | Activity (Allium cepa [32]) | inhibition (Allium cepa [33]) | Activity (Allium cepa [34])

CC1=CC(=O)C2=C(C)C[C@H](O)[C@H]3[C@H](OC(=O)[C@@H]3C)[C@@H]12 [8ALPHA-HYDROXYACHILLIN]
<20%: inhibition (INH) (Solanum lycopersicum [5]) | inhibition (INH) (Solanum lycopersicum [14]) | Activity (Solanum lycopersicum [20]) | Activity (Solanum lycopersicum [22])
inactive: inhibition (Allium cepa [1]) | inhibition (Triticum aestivum [2]) | inhibition (Triticum aestivum [3]) | inhibition (Triticum aestivum [4]) | inhibition (Solanum lycopersicum [6]) | inhibition (Allium cepa [7]) | Activity (Triticum aestivum [11]) | Activity (Triticum aestivum [13]) | inhibition (Lactuca sativa [16]) | inhibition (Lactuca sativa [17]) | inhibition (Lactuca sativa [18]) | Activity (Triticum aestivum [19]) | Activity (Solanum lycopersicum [21]) | Activity (Lepidium sativum [23]) | Activity (Lepidium sativum [24]) | Activity (Lactuca sativa [25]) | Activity (Lactuca sativa [26]) | Activity (Lactuca sativa [27]) | inhibition (Lepidium sativum [28]) | Activity (Lepidium sativum [35]) | inhibition (Lepidium sativum [35]) | inhibition (Lepidium sativum [30]) | Activity (Allium cepa [31]) | Activity (Allium cepa [32]) | inhibition (Allium cepa [33]) | Activity (Allium cepa [34])

C=C1[C@@H]2[C@H]3OC(=O)[C@@H](CO)[C@@H]3CCC(=C)[C@@H]2C[C@H]1O
inactive: inhibition (Allium cepa [1]) | inhibition (Triticum aestivum [2]) | inhibition (Triticum aestivum [3]) | inhibition (Triticum aestivum [4]) | inhibition (Solanum lycopersicum [5]) | inhibition (Solanum lycopersicum [6]) | inhibition (Allium cepa [7]) | Activity (Triticum aestivum [11]) | Activity (Triticum aestivum [13]) | inhibition (Solanum lycopersicum [14]) | Activity (Triticum aestivum [19]) | Activity (Solanum lycopersicum [20]) | Activity (Solanum lycopersicum [21]) | Activity (Solanum lycopersicum [22]) | Activity (Lepidium sativum [35]) | inhibition (Lepidium sativum [35]) | Activity (Allium cepa [31]) | Activity (Allium cepa [32]) | inhibition (Allium cepa [33]) | Activity (Allium cepa [34])
>40%: inhibition (INH) (Lactuca sativa [16]) | Activity (Lactuca sativa [26])
20%: inhibition (INH) (Lactuca sativa [17]) | Activity (Lepidium sativum [24]) | Activity (Lactuca sativa [25]) | inhibition (INH) (Lepidium sativum [28])
<20%: inhibition (INH) (Lactuca sativa [18]) | Activity (Lepidium sativum [23]) | Activity (Lactuca sativa [27]) | inhibition (INH) (Lepidium sativum [30])

C=C1C(=O)O[C@H]2[C@H]1CCC(=C)[C@@H]1CCC(=C)[C@@]12O
20%: inhibition (INH) (Allium cepa [7]) | Activity (Allium cepa [10]) | inhibition (INH) (Lactuca sativa [17]) | Activity (Lactuca sativa [25])
<20%: inhibition (INH) (Triticum aestivum [3]) | inhibition (INH) (Solanum lycopersicum [6]) | inhibition (INH) (Allium cepa [8]) | Activity (Allium cepa [9]) | Activity (Triticum aestivum [11]) | inhibition (INH) (Lepidium sativum [15]) | Activity (Solanum lycopersicum [21]) | Activity (Lepidium sativum [29])
>=20%: Activity (Lepidium sativum [23]) | Activity (Lepidium sativum [24]) | inhibition (INH) (Lepidium sativum [28]) | inhibition (INH) (Lepidium sativum [30])
inactive: inhibition (Allium cepa [1]) | inhibition (Triticum aestivum [2]) | inhibition (Triticum aestivum [4]) | inhibition (Solanum lycopersicum [5]) | Activity (Allium cepa [12]) | Activity (Triticum aestivum [13]) | inhibition (Solanum lycopersicum [14]) | inhibition (Lactuca sativa [16]) | inhibition (Lactuca sativa [18]) | Activity (Triticum aestivum [19]) | Activity (Solanum lycopersicum [20]) | Activity (Solanum lycopersicum [22]) | Activity (Lactuca sativa [26]) | Activity (Lactuca sativa [27])

C=C1C(=O)O[C@H]2[C@H]1CCC(=C)[C@@H]1C[C@@H](O)C(=C)[C@@]12O [5ALPHA-HYDROXYISOZALUZANIN C]
20%: inhibition (INH) (Triticum aestivum [3]) | Activity (Triticum aestivum [11]) | inhibition (INH) (Lactuca sativa [16]) | inhibition (INH) (Lactuca sativa [18]) | Activity (Lactuca sativa [26]) | Activity (Lactuca sativa [27])
inactive: inhibition (Allium cepa [1]) | inhibition (Triticum aestivum [4]) | Activity (Allium cepa [12]) | inhibition (Solanum lycopersicum [14]) | Activity (Triticum aestivum [19]) | Activity (Solanum lycopersicum [22])
>40%: inhibition (INH) (Triticum aestivum [2]) | inhibition (INH) (Solanum lycopersicum [5]) | inhibition (INH) (Solanum lycopersicum [6]) | inhibition (INH) (Allium cepa [7]) | inhibition (INH) (Allium cepa [8]) | Activity (Allium cepa [9]) | Activity (Allium cepa [10]) | Activity (Triticum aestivum [13]) | inhibition (INH) (Lepidium sativum [15]) | Activity (Solanum lycopersicum [20]) | Activity (Solanum lycopersicum [21]) | Activity (Lepidium sativum [23]) | Activity (Lepidium sativum [24]) | inhibition (INH) (Lepidium sativum [28]) | Activity (Lepidium sativum [29]) | inhibition (INH) (Lepidium sativum [30])
<20%: inhibition (INH) (Lactuca sativa [17]) | Activity (Lactuca sativa [25])
